The source of these data is ChEMBL document CHEMBL4422685, “Design, synthesis and evaluation of a series of 5-methoxy-2,3-naphthalimide derivatives as AcrB inhibitors for the reversal of bacterial resistance” (Bioorg Med Chem Lett, 2019).

Structures are written as SMILES.

The target of series [1] is T1, Multidrug efflux pump subunit AcrB (Escherichia coli (strain K12)) (UniProt P31224).
T1 sequence (whole entry): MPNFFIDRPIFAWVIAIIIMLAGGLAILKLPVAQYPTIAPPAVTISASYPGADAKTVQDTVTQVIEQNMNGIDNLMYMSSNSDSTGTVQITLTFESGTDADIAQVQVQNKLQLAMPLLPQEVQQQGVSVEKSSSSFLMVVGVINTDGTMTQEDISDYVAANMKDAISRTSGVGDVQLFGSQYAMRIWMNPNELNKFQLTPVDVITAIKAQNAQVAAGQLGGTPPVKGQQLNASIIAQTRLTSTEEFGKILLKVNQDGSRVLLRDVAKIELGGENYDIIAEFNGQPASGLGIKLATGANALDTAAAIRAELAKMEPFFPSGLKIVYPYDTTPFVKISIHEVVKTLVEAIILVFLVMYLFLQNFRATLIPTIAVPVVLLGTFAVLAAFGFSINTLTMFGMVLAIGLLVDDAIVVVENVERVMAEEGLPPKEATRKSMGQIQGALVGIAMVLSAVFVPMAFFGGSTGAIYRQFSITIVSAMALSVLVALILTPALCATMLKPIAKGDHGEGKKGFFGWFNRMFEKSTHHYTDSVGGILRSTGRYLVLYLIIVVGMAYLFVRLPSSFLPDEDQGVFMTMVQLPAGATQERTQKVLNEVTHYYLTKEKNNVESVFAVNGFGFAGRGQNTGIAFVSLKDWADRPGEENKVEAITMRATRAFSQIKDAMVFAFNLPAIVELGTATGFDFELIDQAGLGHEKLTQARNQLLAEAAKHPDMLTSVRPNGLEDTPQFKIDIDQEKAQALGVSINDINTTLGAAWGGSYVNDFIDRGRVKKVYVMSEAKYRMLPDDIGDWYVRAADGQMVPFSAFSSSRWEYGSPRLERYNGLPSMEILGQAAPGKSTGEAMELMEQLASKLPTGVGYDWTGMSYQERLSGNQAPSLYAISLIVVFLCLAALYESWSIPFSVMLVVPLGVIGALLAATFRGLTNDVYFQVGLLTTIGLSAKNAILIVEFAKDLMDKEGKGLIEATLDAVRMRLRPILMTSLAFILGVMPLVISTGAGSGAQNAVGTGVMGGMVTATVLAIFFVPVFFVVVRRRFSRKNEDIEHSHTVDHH
Description: Inhibition of AcrB in wild-type drug-resistant Escherichia coli […] assessed as potentiation of erythromycin-induced antimicrobial activity by measuring erythromycin MIC at 128 ug/ml by checkerboard titration method (reference value: 64 ug/ml).

Series [2] concerns the target T1, Multidrug efflux pump subunit AcrB (Escherichia coli (strain K12)). Description: Inhibition of AcrB in wild-type drug-resistant Escherichia coli […] assessed as potentiation of tetraphenyl phosphonium chloride-induced antimicrobial activity by measuring tetraphenyl phosphonium chloride MIC at 8 ug/ml by checkerboard titration method (reference value: 1024 ug/ml).

The target is the same in series [3]. Description: Inhibition of AcrB in wild-type drug-resistant Escherichia coli […] assessed as potentiation of erythromycin-induced antimicrobial activity by measuring erythromycin MIC at 64 ug/ml by checkerboard titration method (reference value: 64 ug/ml).
Series [4] has the same target. Briefly: Inhibition of AcrB in wild-type drug-resistant Escherichia coli […] assessed as potentiation of chloramphenicol-induced antimicrobial activity by measuring chloramphenicol MIC at 32 ug/ml by checkerboard titration method (Rvb =16 ug/ml).
The target is the same in series [5]. Briefly: Inhibition of AcrB in wild-type drug-resistant Escherichia coli […] assessed as potentiation of chloramphenicol-induced antimicrobial activity by measuring chloramphenicol MIC at 128 ug/ml by checkerboard titration method (Rvb =16 ug/ml).
Series [6] deals with Escherichia coli. Briefly: Induction of Escherichia coli outer membrane permeabilization assessed as increase in nitrocefin hydrolysis at 128 ug/ml by spectroscopic method. In kind it is organism-based.
The target of series [7] is T1, Multidrug efflux pump subunit AcrB (Escherichia coli (strain K12)). Briefly: Inhibition of AcrB in wild-type drug-resistant Escherichia coli […] assessed as potentiation of chloramphenicol-induced antimicrobial activity by measuring chloramphenicol MIC at 8 ug/ml by checkerboard titration method (Rvb =16 ug/ml).
Series [8] deals with Escherichia coli. Briefly: Disruption of Escherichia coli inner membrane integrity at 128 ug/ml after 10 mins by DiOC2(3) probe based fluorescence assay. In kind it is ADME, organism-based. Conditions: in vivo. In outline:
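Bacterial suspensions pre-exposed to compound for 10 min, then DiOC2(3) added and fluorescence followed to plateau. Cells re-energized with 0.5% glucose; membrane potential (inside negative) read as fluorescence rise to plateau, then collapsed with the proton ionophore CCCP. Untreated cells run alongside.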

Series [9] has as its target T1, Multidrug efflux pump subunit AcrB (Escherichia coli (strain K12)). Description: Inhibition of AcrB in wild-type drug-resistant Escherichia coli […] assessed as potentiation of levofloxacin-induced antimicrobial activity by measuring levofloxacin MIC at 16 ug/ml by checkerboard titration method (reference value: 0.063 ug/ml).
For series [10] the target is unchanged. Briefly: Inhibition of AcrB in wild-type drug-resistant Escherichia coli […] assessed as potentiation of tetraphenyl phosphonium chloride-induced antimicrobial activity by measuring tetraphenyl phosphonium chloride MIC at 128 ug/ml by checkerboard titration method (reference value: 1024 ug/ml).
Series [11] shares this target. Briefly: Inhibition of AcrB in wild-type drug-resistant Escherichia coli […] assessed as potentiation of tetraphenyl phosphonium chloride-induced antimicrobial activity by measuring tetraphenyl phosphonium chloride MIC at 32 ug/ml by checkerboard titration method (reference value: 1024 ug/ml).
For series [12] the target is unchanged. Briefly: Inhibition of AcrB in wild-type drug-resistant Escherichia coli […] assessed as potentiation of levofloxacin-induced antimicrobial activity by measuring levofloxacin MIC at 8 ug/ml by checkerboard titration method (reference value: 0.063 ug/ml).
Series [13] has the same target. Description: Inhibition of AcrB in wild-type drug-resistant Escherichia coli […] assessed as potentiation of tetraphenyl phosphonium chloride-induced antimicrobial activity by measuring tetraphenyl phosphonium chloride MIC at 16 ug/ml by checkerboard titration method (reference value: 1024 ug/ml).
Series [14] shares this target. Description: Inhibition of AcrB in wild-type drug-resistant Escherichia coli BW2113 assessed as potentiation of chloramphenicol-induced antimicrobial activity by measuring chloramphenicol MIC at 16 ug/ml by checkerboard titration method (Rvb =16 ug/ml).
Series [15] has the same target. Description: Inhibition of AcrB in wild-type drug-resistant Escherichia coli […] assessed as potentiation of levofloxacin-induced antimicrobial activity by measuring levofloxacin MIC at 64 ug/ml by checkerboard titration method (reference value: 0.063 ug/ml).
Series [16] shares this target. Briefly: Inhibition of AcrB in wild-type drug-resistant Escherichia coli […] assessed as potentiation of levofloxacin-induced antimicrobial activity by measuring levofloxacin MIC at 32 ug/ml by checkerboard titration method (reference value: 0.063 ug/ml).
For series [17] the target is unchanged. Description: Inhibition of AcrB in wild-type drug-resistant Escherichia coli […] assessed as potentiation of levofloxacin-induced antimicrobial activity by measuring levofloxacin MIC at 128 ug/ml by checkerboard titration method (reference value: 0.063 ug/ml).

With `COc1cccc2cc3c(cc12)C(=O)N(c1ccccc1Cl)C3=O`, the MIC was 16 µg/mL in [1]; 1020 µg/mL in [2]; 64 µg/mL in series [3]; 16 µg/mL in [4]; 16 µg/mL in [5]; 16 µg/mL in series [7]. Moreover, the MIC is 0.063 µg/mL in series [9]; 512 µg/mL in series [10]; 1020 µg/mL in series [11]; 0.063 µg/mL in series [12]; 1020 µg/mL in series [13]; 16 µg/mL in series [14]. Besides, the MIC in series [15], in series [16] and in series [17] was 0.063 µg/mL throughout. Moreover, the Activity entry with Escherichia coli [6] and in the series on Escherichia coli [8] was “Non-Toxic” in each case.

`COc1cccc2cc3c(cc12)C(=O)N(C1CCCC1)C3=O`: the MIC worked out at 8 µg/mL in series [1]; 1020 µg/mL in series [2]; 16 µg/mL in series [3]; 16 µg/mL in [4]; 16 µg/mL in series [5]; 16 µg/mL in series [7]. For the same compound, the MIC in series [9] was determined as 0.063 µg/mL; in series [10], 1020 µg/mL; in series [11] it was 1020 µg/mL; in [12] it was 0.063 µg/mL; in [13] it was 1020 µg/mL; in series [14] it was 16 µg/mL. Moreover, the MIC in series [15], in [16] and in series [17] was 0.063 µg/mL each time. In addition, the Activity result in the series with Escherichia coli [6] and with Escherichia coli [8] was “Non-Toxic” in each case.

`COc1ccccc1CN1C(=O)c2cc3cccc(OC)c3cc2C1=O`: the MIC was determined as 64 µg/mL in [1]; 1020 µg/mL in series [2]; 64 µg/mL in [3]; 16 µg/mL in [4]; 16 µg/mL in series [5]; 16 µg/mL in series [7]. The MIC in series [9] is 0.0039 µg/mL; in series [10], 512 µg/mL; in series [11] it was 1020 µg/mL; in series [12] it was 0.016 µg/mL; in [13] it was 1020 µg/mL; in series [14], 16 µg/mL. For the same compound, the MIC is 0.0019 µg/mL in series [15], 0.0039 µg/mL in series [16] and 0.0019 µg/mL in series [17]. For the same compound, the Activity entry with Escherichia coli [6] and with Escherichia coli [8] was “Non-Toxic” each time.

Turning to `COc1cccc2cc3c(cc12)C(=O)N(C)C3=O`, the MIC in series [1] is 32 µg/mL; in [2], 1020 µg/mL; in series [3], 32 µg/mL; in [4], 16 µg/mL; in series [5], 16 µg/mL; in series [7] it was 16 µg/mL. Further, the MIC in series [9] is 0.063 µg/mL; in [10], 1020 µg/mL; in series [11], 1020 µg/mL; in [12] it was 0.063 µg/mL; in [13] it was 1020 µg/mL; in series [14] it was 16 µg/mL. The MIC in series [15], in series [16] and in series [17] was 0.0313 µg/mL throughout. Further, the Activity entry with Escherichia coli [8] is reported as “Non-Toxic”.

As for `COc1ccc(CN2C(=O)c3cc4cccc(OC)c4cc3C2=O)cc1`, the MIC in series [1] was found to be 32 µg/mL; in series [2], 1020 µg/mL; in [3], 32 µg/mL; in [4], 16 µg/mL; in series [5] it was 16 µg/mL; in [7], 16 µg/mL. Further, the MIC in [9] stood at 0.063 µg/mL; in series [10], 1020 µg/mL; in [11], 1020 µg/mL; in series [12], 0.063 µg/mL; in series [13], 1020 µg/mL; in series [14], 16 µg/mL. Also, the MIC in series [15], in [16] and in series [17] was 0.063 µg/mL throughout.
